From PMC10739243 (ACS Bio & Med Chem Au, 2023)
Residues, ends and D or L forms follow the SMILES beside them.

Experiments:
[1] = system: L929 cells; assay: Cellular uptake of CF-labeled peptides by FACS; format: cell-based; conditions: 10 μM CF-labeled peptide, 6 h incubation
Method in brief: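 L929 cells grown in DMEM with 10% FBS and 1% penicillin-streptomycin, seeded at 50×10^4 cells/well, and cultured 24 h. Treated 6 h with 10 μM carboxyfluorescein-labelled peptide. Washed with PBS (10 mM, pH 7.4), detached with 0.25% trypsin, pellet washed three times with PBS, then analysed by flow cytometry.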

[2] = system: L929 cells; assay: Cellular uptake mechanism by FACS; format: cell-based
[3] = system: ctDNA; assay: Hoechst; format: binding; conditions: Hoechst-bound ctDNA titrated with peptide, fluorescence at 460 nm
[4] = system: plasmid DNA (pDNA, 4.7 kb); format: binding
[5] = system: pDNA; assay: DLS and ζ-potential of peptide/pDNA polyplex; format: physicochemical
Method in brief: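 Plasmid was pEGFP-C2 (4.7 kb), isolated from E. coli DH5α, with purity checked by A260/A280. It was mixed with peptide (0–25 μM) in Tris-HCl (10 mM, pH 7.4). Hydrodynamic size was measured by dynamic light scattering in a 1 cm quartz cuvette, alongside ζ-potential.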

[6] = Polyplex stability against NaCl, agarose gel retardation; format: physicochemical; conditions: pDNA condensed with 25 μM peptide, NaCl treatment

For `C[C@H](N)C(=O)N[C@@H](C)C(=O)N[C@@H](CCCCN)C(=O)N[C@@H](CCCCN)C(=O)N[C@@H](C)C(=O)N[C@@H](C)C(=O)N[C@@H](C)C(=O)N[C@@H](CCCCN)C(=O)N[C@@H](CCCCN)C(=O)N[C@@H](C)C(=O)N[C@@H](C)C(=O)N[C@@H](C)C(=O)N[C@@H](CCCCN)C(=O)N[C@@H](CCCCN)C(=O)N[C@@H](C)C(=O)N[C@@H](C)C(=O)N[C@@H](C)C(=O)N[C@@H](CCCCN)C(=O)N[C@@H](CCCCN)C(=O)N[C@@H](C)C(N)=O` [Ku-A4] (H-AAKKAAAKKAAAKKAAAKKA-NH2; N-terminus assumed), the “cell penetration efficacy (cellular uptake, FACS)” value [1] was “superior cell penetration ability”, the “inhibition of cellular uptake by macropinocytosis inhibitor amiloride” value [2] was 48% and the “reduction of peptide uptake by energy depletion with NaN3” value ([2]; 0.1% NaN3 pre-incubated 1 h before peptide) was 38%. For the same compound, the “cellular uptake at 4 °C (reduced to)” value ([2]; 1 h pre-incubation at 4 °C then peptide 6 h at 4 °C) was 18%, the “peptide concentration for complete Hoechst displacement” value [3] was 10 µM and the “peptide concentration for complete condensation of DNA (gel)” value [4] was 3 µM. For the same compound, the “size of polyplex at higher peptide concentrations” value ([5]; DLS, pDNA in Tris-HCl 10 mM pH 7.4, higher peptide concentrations (up to 25 μM)) was 140 nm, the “ζ-potential of polyplex at 25 μM peptide” value ([5]; DNA 200 ng/mL, 25 μM peptide) was “+16.4 mV” and the “NaCl concentration at which polyplex starts disassembling” value [6] was 250 mM.
